# Measurements pooled from the literature.
# Protocols differ between the studies behind these lines.
# Target: Serine/threonine-protein kinase OSR1 (OXSR1, Homo sapiens, UniProt O95747)
SMILES,effect on,mode,method,tested at,quantity,value
C[C@H]1CC[C@H](n2c3cnccc3c3cnc(Nc4ccc5c(n4)CCN(C(=O)CO)C5)nc32)CC1,cell-free assay,,,1 µM,remaining signal,100%
CCCCC(=O)Nc1ccc(-c2ccc3ncn(CCC)c(=O)c3c2)cn1,binding,,competition with immobilised ligand,0.5 µM,remaining binding,100%
CC(C)S(=O)(=O)c1ccc2nccc(Nc3ccc4sc(C5CCCC5)nc4c3)c2c1,enzyme activity,inhibitor,,1 µM,activity vs control,108%
CO[C@@H]1[C@H](N(C)C(=O)c2ccccc2)C[C@H]2O[C@]1(C)n1c3ccccc3c3c4c(c5c6ccccc6n2c5c31)C(=O)NC4,enzyme activity,inhibitor,,1 µM,inhibition,24%
Cc1ccc(NC(=O)c2ccnc(C(F)(F)F)c2)cc1-c1cc(OCCO)nc(N2CCOCC2)c1,binding,,,1 µM,remaining binding,89%
Cc1cc(O)c(-c2ccc([C@@H](C)CN(C)C)cc2)c2c1[nH]c(=O)c1sccc12,enzyme activity,inhibitor,,0.1 µM,inhibition,6.5%
C#Cc1cc(-c2cc(Nc3nc(N[C@@H](C)c4ccc(F)cn4)ncc3Cl)n[nH]2)ccc1C=O,enzyme activity,inhibitor,,0.2 µM,inhibition,18.2%
C=CC(=O)N1CCC([C@@H]2CCNc3c(C(N)=O)c(-c4ccc(Oc5ccccc5)cc4)nn32)CC1,enzyme activity,inhibitor,,1 µM,inhibition,0%
